ROMK primary: modulators of human ROMK potassium channel; P48048; Tet-inducible ROMK, thallium flux fluorescence; actives lie on both sides; B-score at 10 µM; hit rate 2% among 130,000;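 active = signal ratio slope over the read window, or its plate-corrected B-score, at least 3 SD from the plate mean, either direction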;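 also: B-score of the F/F0 ratio slope over 7 to 12 s after thallium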
Target sequence (P48048 whole entry, looked up): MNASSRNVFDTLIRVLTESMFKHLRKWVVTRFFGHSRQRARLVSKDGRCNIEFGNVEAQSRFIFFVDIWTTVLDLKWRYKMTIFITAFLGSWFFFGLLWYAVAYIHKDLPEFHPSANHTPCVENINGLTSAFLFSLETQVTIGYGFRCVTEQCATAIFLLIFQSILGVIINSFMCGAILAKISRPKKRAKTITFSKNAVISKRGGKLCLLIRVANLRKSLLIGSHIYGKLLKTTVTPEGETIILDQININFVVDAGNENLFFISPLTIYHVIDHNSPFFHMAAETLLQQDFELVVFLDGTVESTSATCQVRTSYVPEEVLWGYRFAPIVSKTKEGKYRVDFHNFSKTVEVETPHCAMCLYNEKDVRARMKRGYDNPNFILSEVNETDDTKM
ABCB1 inh: blocks JC-1 efflux by human ABCB1 transporter; P08183; CCRF-Adr cells, flow cytometry; inhibition, % at 6.6 µM; hit rate 0.067% among 190,000; AID 1326; in the data active = inhibition above about 40%;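 also: higher value means more JC-1 retained so stronger ABCB1 efflux block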
Autophagy HCS: modulators of autophagy; MEF GFP-LC3 puncta imaging; test concentration mostly 10 µM; calls only at 10 µM (by protocol); hit rate 0.98% among 190,000;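 active = percentage of spot-positive cells more than 3 SD above its plate mean, without a fluorescence outlier flag or 80% toxicity; inconclusive = no clear call, values can overlap the other calls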
ABCG2 inh: blocks JC-1 efflux by human ABCG2 transporter | Q9UNQ0 | IgMXP3 cells, flow cytometry | inhibition, % at 6.6 µM | hit rate 0.1% among 190,000 | AID 1325;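 active = inhibition above 80%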
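test system = two drug-resistant human cell lines, ABCG2 and ABCB1 | amount = 3 million cells/mL final, two lines in 1:1 ratio | reagent = JC-1 transporter substrate | doses = one concentration, 6.6 µM final | incubation = 10 min at 25 °C | signal = flow cytometric JC-1 green MFI at 530 nm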
SDO1 yeast rescue: restores growth of sdo1-depleted yeast | z-score at 10 µM | S. cerevisiae sdo1-depleted JHY4D growth rescue, OD600 30 h; stronger effect = higher value; pdr5 snq2 efflux-pump mutant strain | hit rate 0.21% among 140,000;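 active = z-score above 3 at both the 24 hr and the 30 hr optical density reads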
Ins promoter up: MIN6 insulin promoter up-regulation; MIN6 insulin promoter-GFP reporter, high-content imaging; stronger effect = higher value; z-score at 5 µM; hit rate 0.3% among 190,000;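 active = z-score above 3 at 5 µM with at least 500 cells counted in the well; inconclusive = wells under 500 cells, flagged as cytotoxic or low count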
Hits are given with their value; . = inactive; ? = inconclusive; / = not tested or not shown; + = active, no number. Only some compounds are listed: those with a hit (about 2.3% of all), similar ones and a draw of the others.

SMILES	ROMK primary	ABCB1 inh	Autophagy HCS	ABCG2 inh	SDO1 yeast rescue	Ins promoter up
CC(C)(C)NC(=O)NC(=O)COC(=O)Cc1coc2ccc3ccccc3c12	.	.	.	.	.	.
Cc1cc(C)n2c(SCC(=O)N(C)C3CCCCC3)nnc2n1	.	.	.	.	/	.
COc1ccc(CC(=O)Nc2ccc(-c3noc(-c4cc(OC)c(OC)c(OC)c4)n3)cc2)cc1	.	.	+	.	.	.
Cc1ccc(S(=O)(=O)NC(=O)NN2CCCCCC2)cc1	/	.	+	.	.	/
COc1ccccc1CNc1nc2nc(C)c(C)c(=O)n2[nH]1	.	.	.	.	.	.
Cc1[nH]c2c(C)cccc2c1CCNS(=O)(=O)c1cccc([N+](=O)[O-])c1	/	.	+	.	.	/
CN(CC(=O)Nc1cccc2ccccc12)C(=O)c1cccc(S(=O)(=O)N(C)C)c1	/	/	/	/	/	.
CN(C)C(=O)C12CCC(C)(c3nc4ccccc4nc31)C2(C)C (stereo not drawn)	.	.	.	.	.	3.4
CCS(=O)(=O)c1nc2ccccc2n1Cc1ccccn1	.	.	.	.	/	.
O=C1OCc2cccc([N+](=O)[O-])c21	.	.	.	.	.	.
CC(C)(C)C(=O)NC(=S)NNC(=O)c1sc2ccccc2c1Cl	7.29	.	.	.	.	.
C=CCNC(=O)c1ccc(Cn2cc(C(F)(F)F)ccc2=O)cc1	.	.	.	.	/	.
CCSc1ncc(/C=N/Nc2ccc([N+](=O)[O-])cc2)n1C	/	.	+	.	.	.
Cc1cc(C(F)(F)F)c(C#N)c(SCC(=O)Nc2nc3ccccc3s2)n1	.	.	+	.	.	.
CCSc1nnnn1-c1ccccc1	.	.	.	.	.	.
Cc1ccccc1-n1c(C)cc(/C=N/Nc2ccc([N+](=O)[O-])cn2)c1C	.	.	+	.	.	.
Cc1ccccc1-n1nc(C(=O)c2cccs2)cc(-c2nc3ccccc3[nH]2)c1=N	/	.	+	.	.	.
O=C(NN=C1CCCCCC1)c1ccc(Br)o1	.	.	.	.	.	.
COC(=O)C1=C(C)NC(C)=C(C(=O)OC)C1c1ccccc1[N+](=O)[O-]	-2.53	.	.	.	.	/
COc1ccc(NC(=S)N/N=C/c2cccn2Cc2ccc(F)cc2Cl)cc1	1.3	.	.	.	/	.
COc1ccc(S(=O)(=O)N2CCCOC2CNC(=O)C(=O)NCc2ccco2)cc1 (stereo not drawn)	.	.	.	.	/	.
O=C(CCCCCN1C(=O)c2ccccc2C1=O)Nc1ccc2c(c1)OCCO2	.	.	.	.	.	.
Oc1cccc2ccc(/C=C/c3cccs3)nc12	/	.	+	.	.	.
C/C(=N\NC(=O)c1cc(-c2cccs2)nc2ccccc12)c1ccccn1	.	.	+	.	/	.
CC(C)CC1NC(=S)N(Cc2ccccc2)C1=O (stereo not drawn)	.	.	.	.	.	.
SMILES	ROMK primary	ABCB1 inh	Autophagy HCS	ABCG2 inh	SDO1 yeast rescue	Ins promoter up
N#CC(C#N)=C1C=CC=CN1/C(=C\c1ccco1)C(=O)c1ccc(Br)cc1	/	.	.	.	.	?
CCc1cc(=O)oc2cc3occ(-c4ccc(OC)c(F)c4)c3cc12	/	.	+	.	.	.
CCC(=O)N1CCc2cc(S(=O)(=O)N3CCc4ccccc4C3)ccc21	.	.	.	.	.	.
CCCCn1c2nc3ccccc3nc2c2c(=O)n(CCC)cnc21	/	.	.	.	.	.
Cc1ccc(S(=O)(=O)N2CCCC2C(=O)N(C)Cc2cccs2)cc1 (stereo not drawn)	/	.	.	.	.	4.2
CC1CCCCN1CC(O)COCCC12CC3CC(CC(C3)C1)C2 (stereo not drawn)	.	.	+	.	/	.
CCS(=O)(=O)N1CCN(Cc2ccc([N+](=O)[O-])cc2)CC1	/	.	.	.	.	.
c1ccc(Cn2nnc(CNc3ccccc3)c2-c2c(CNc3ccccc3)nnn2Cc2ccccc2)cc1	/	/	/	/	/	.
Cc1cccc(NC(=S)NC(=O)/C=C/c2ccco2)c1	.	.	+	.	/	.
O=C(C1CCCN(S(=O)(=O)c2cccc3nsnc23)C1)N1CC=C(c2ccccc2)CC1 (stereo not drawn)	-4.3	.	.	.	.	.
O=C(c1ccc(Cn2cc(Cl)c([N+](=O)[O-])n2)cc1)N1CCN(Cc2ccccc2)CC1	/	/	/	/	/	.
Cc1cc2c(cc(C(=O)OCC(=O)NCc3cccs3)n2C(C)C)o1	/	.	+	.	.	.
CCn1c(Sc2ccc([N+](=O)[O-])cn2)nnc1-c1ccco1	.	.	.	.	/	.
COC(=O)c1ccccc1NC(=O)CSc1nc2cccnc2n1C	.	.	.	.	/	.
Cc1ccc(C(=O)NC(=S)NNC(=O)COc2ccccc2C)cc1	3.05	.	.	.	/	.
Cn1c(=O)c(Nc2ccc(Cl)cc2)c2c3c(cccc31)C(=O)c1ccccc1-2	/	.	+	.	/	15.1
CCOc1ccc(NC(=O)/C=C/c2ccc(OC)cc2)c([N+](=O)[O-])c1	.	.	+	.	.	.
O=C(Nc1ccc(F)cc1)Nc1ccc([N+](=O)[O-])cn1	.	.	+	.	/	.
CC(C)(CO)NCc1ccccc1OCC(=O)Nc1ccccc1	.	.	.	.	.	.
CCC(=O)NNC(=S)NC(=O)c1ccc(C)cc1	.	.	.	.	/	.
O=C(NC(=S)N1CCN(c2nc(-c3ccccc3)cs2)CC1)c1cncc(Br)c1	4.82	.	.	.	/	.
CC(C)N1CCC(=NNC(=O)c2ccc(Br)o2)CC1	2.73	.	.	.	.	.
Cc1ccc(-c2nc3c(c(=O)[nH]c(=O)n3Cc3ccccc3)n2C)s1	.	/	/	/	/	.
Cc1csc(NC(=O)CN(C)S(=O)(=O)c2cccc3cccnc23)n1	/	.	.	.	.	3.05
COc1cc(/C=C(/C(=O)c2cccs2)c2nc3ccccc3[nH]2)cc(OC)c1O	/	.	+	.	.	/
O=C(CCl)Nc1cn(-c2ccccc2)nc1-c1ccc(F)cc1	.	.	.	.	/	.
CNCCCC1Sc2ccccc2Oc2ccccc21 (stereo not drawn)	-3.7	.	.	.	.	/
O=C(c1cccc(NS(=O)(=O)c2ccc(F)c(F)c2)c1)N1CCN(Cc2ccccc2)CC1	/	.	.	.	.	.
O=C(NC1C=CS(=O)(=O)C1)c1ccccc1 (stereo not drawn)	.	.	.	.	/	.
Oc1ccc2ccccc2c1CN1CCCC1	.	.	.	.	/	.

Assay outcomes: PubChem, several laboratories
